ChEMBL document CHEMBL1921722, “In vitro and in vivo evaluation of select kahalalide F analogs with antitumor and antifungal activities” (Bioorg Med Chem, 2011)
The source made the active and inactive calls.

Experiments:
U-251 = assay: Cytotoxicity against human U251 cells assessed as cell growth at 8 nM by sulforhodamine B assay relative to control; assay type: functional; settings: read-out: Activity
HT-29 = assay: Cytotoxicity against human HT-29 cells assessed as cell growth at 8 nM by sulforhodamine B assay relative to control; assay type: functional; settings: read-out: Activity
COLO 205 [1] = assay: Cytotoxicity against human COLO205 cells assessed as cell growth at 80 uM by sulforhodamine B assay relative to control; assay type: functional; settings: read-out: Activity
In short: (§1)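 Run at NCI in the DTP 60-cell-line human tumor panel by standard procedure. Compounds were first screened at a single concentration, then tested at five tenfold-spaced concentrations. GI50 is the concentration reducing treated-cell growth to half that of untreated controls; TGI is the concentration completely halting growth.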

MDA-MB-231 [2] = assay: Antitumor activity against human MDA-MB-231 cells xenografted in mouse assessed as tumor cell killing at 4.7 mg/kg, ip qd for 4 days by MTT assay; assay type: functional, organism-based; design: dose 4.7 mg/kg
In short: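 Hollow-fiber assay in mice. Tumor lines were grown in RPMI-1640 with 10% FBS and 2 mM glutamine. Cells at 2 × 10^6 cells/ml were loaded into 1 mm PVDF fibers (500,000 Da cutoff), heat-sealed at 2 cm and held 24–48 h at 37 °C, 5% CO2 before implantation. Compound was given IP. Fibers were collected the day after the fourth treatment for MTT (OD 540 nm, group means). A ≥50% cut in percent net growth versus vehicle counted as positive.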

A549 = assay: Cytotoxicity against human A549 cells assessed as cell growth at 8 uM by sulforhodamine B assay relative to control; assay type: functional; settings: read-out: Activity; in short: as §1
K562 [3] = assay: Cytotoxicity against human K562 cells assessed as cell growth at 8 uM by sulforhodamine B assay relative to control; assay type: functional; settings: read-out: Activity
SF-295 [4] = assay: Cytotoxicity against human SF295 cells assessed as cell growth at 800 nM by sulforhodamine B assay relative to control; assay type: functional; settings: read-out: Activity
K562 [5] = assay: Cytotoxicity against human K562 cells by sulforhodamine B assay; assay type: functional; settings: for CC50: read-out: pLC50 (the source's name) (converted); for TGI: read-out: pTGI (converted)
In short: (§2)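 NCI Developmental Therapeutics Program 60-cell-line human tumor panel screen, run at NCI. A single-concentration pre-screen was followed by a five-concentration dose-response in 10-fold steps. GI50 is the concentration that reduces growth of treated cells to half that of untreated control cells. TGI is the concentration that completely halts growth.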

UO-31 [6] = assay: Cytotoxicity against human UO31 cells assessed as cell growth at 800 nM by sulforhodamine B assay relative to control; assay type: functional; settings: read-out: Activity
OVCAR-3 [7] = assay: Cytotoxicity against human OVCAR3 cells assessed as cell growth at 8 uM by sulforhodamine B assay relative to control; assay type: functional; settings: read-out: Activity
HL-60(TB) = assay: Cytotoxicity against human HL-60(TB) cells assessed as cell growth at 8 uM by sulforhodamine B assay relative to control; assay type: functional; settings: read-out: Activity
HOP-62 [8] = assay: Cytotoxicity against human HOP62 cells assessed as cell growth at 80 uM by sulforhodamine B assay relative to control; assay type: functional; settings: read-out: Activity
COLO 205 [9] = assay: Cytotoxicity against human COLO205 cells assessed as cell growth at 80 nM by sulforhodamine B assay relative to control; assay type: functional; settings: read-out: Activity; in short: as §1
MDA-MB-435 = assay: Cytotoxicity against human MDA-MB-435 cells assessed as cell growth at 800 nM by sulforhodamine B assay relative to control; assay type: functional; settings: read-out: Activity
TK-10 = assay: Cytotoxicity against human TK10 cells assessed as cell growth at 80 nM by sulforhodamine B assay relative to control; assay type: functional; settings: read-out: Activity
SNB-19 [10] = assay: Cytotoxicity against human SNB19 cells assessed as cell growth at 8 uM by sulforhodamine B assay relative to control; assay type: functional; settings: read-out: Activity
BT-549 = assay: Cytotoxicity against human BT549 cells assessed as cell growth at 80 nM by sulforhodamine B assay relative to control; assay type: functional; settings: read-out: Activity; in short: as §1
SF-295 [11] = assay: Cytotoxicity against human SF295 cells assessed as cell growth at 80 uM by sulforhodamine B assay relative to control; assay type: functional; settings: read-out: Activity
HCT-116 = assay: Cytotoxicity against human HCT116 cells assessed as cell growth at 800 nM by sulforhodamine B assay relative to control; assay type: functional; settings: read-out: Activity
SK-MEL-2 [12] = assay: Cytotoxicity against human SK-MEL-2 cells assessed as cell growth at 80 nM by sulforhodamine B assay relative to control; assay type: functional; settings: read-out: Activity
OVCAR-8 = assay: Cytotoxicity against human OVCAR8 cells assessed as cell growth at 80 nM by sulforhodamine B assay relative to control; assay type: functional; settings: read-out: Activity
[13] = tested on: Mycobacterium intracellulare; assay: Antimicrobial activity against Mycobacterium intracellular ATCC 23068 after 5 days by MABA assay; assay type: functional, organism-based; settings: ATCC 23068, 120 h
In short: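 M. intracellulare was tested by a modified Franzblau method. Samples were serially diluted in 20% DMSO/saline, run in duplicate, and inocula were adjusted by OD630. […] IC50 is 50% growth inhibition; MIC is the lowest concentration with no detectable growth.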

SF-295 [14] = assay: Cytotoxicity against human SF295 cells by sulforhodamine B assay; assay type: functional; settings: for TGI: read-out: pTGI (converted); in short: as §2
HCC 2998 = assay: Cytotoxicity against human HCC2998 cells by sulforhodamine B assay; assay type: functional
In short: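 Run by the NCI Developmental Therapeutics Program on its 60-line human tumour cell panel using the standard procedure. Compounds went through a single-concentration prescreen first, and those active by NCI criteria went on to a five-concentration growth-inhibition test. GI50 is the concentration that cuts growth of treated cells to half that of untreated control cells.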

SN12C = assay: Cytotoxicity against human SN12C cells assessed as cell growth at 80 nM by sulforhodamine B assay relative to control; assay type: functional; settings: read-out: Activity
SNB-19 [15] = assay: Cytotoxicity against human SNB19 cells by sulforhodamine B assay; assay type: functional; settings: for TGI: read-out: pTGI (converted); in short: as §2
OVCAR-4 = assay: Cytotoxicity against human OVCAR4 cells assessed as cell growth at 8 nM by sulforhodamine B assay relative to control; assay type: functional; settings: read-out: Activity
UO-31 [16] = assay: Cytotoxicity against human UO31 cells assessed as cell growth at 8 nM by sulforhodamine B assay relative to control; assay type: functional; settings: read-out: Activity
HCT-15 = assay: Cytotoxicity against human HCT15 cells assessed as cell growth at 800 nM by sulforhodamine B assay relative to control; assay type: functional; settings: read-out: Activity
K562 [17] = assay: Cytotoxicity against human K562 cells assessed as cell growth at 80 uM by sulforhodamine B assay relative to control; assay type: functional; settings: read-out: Activity
OVCAR-3 [18] = assay: Cytotoxicity against human OVCAR3 cells assessed as cell growth at 80 nM by sulforhodamine B assay relative to control; assay type: functional; settings: read-out: Activity
T47D = assay: Cytotoxicity against human T47D cells assessed as cell growth at 80 uM by sulforhodamine B assay relative to control; assay type: functional; settings: read-out: Activity
HOP-62 [19] = assay: Cytotoxicity against human HOP62 cells assessed as cell growth at 8 uM by sulforhodamine B assay relative to control; assay type: functional; settings: read-out: Activity
SK-MEL-2 [20] = assay: Cytotoxicity against human SK-MEL-2 cells assessed as cell growth at 80 uM by sulforhodamine B assay relative to control; assay type: functional; settings: read-out: Activity
MDA-MB-231 [21] = assay: Cytotoxicity against human MDA-MB-231 cells assessed as cell growth at 800 nM by sulforhodamine B assay relative to control; assay type: functional; settings: read-out: Activity

C/C=C1\NC(=O)[C@H](Cc2ccccc2)NC(=O)[C@@H](C(C)C)NC(=O)[C@@H]([C@@H](C)CC)NC(=O)[C@H](NC(=O)[C@H](NC(=O)[C@H](CCCNCc2ccc(N3CCOCC3)cc2)NC(=O)[C@H]2CCCN2C(=O)[C@H](NC(=O)[C@@H](NC(=O)[C@@H](NC(=O)[C@H](NC(=O)CCCC(C)C)C(C)C)[C@@H](C)O)C(C)C)C(C)C)[C@@H](C)CC)[C@@H](C)OC(=O)[C@H](C(C)C)NC1=O
growth at 0.008 µM (U-251): 94%
growth at 0.008 µM (HT-29): 92%
growth at 80 µM (COLO 205 [1]): 13%
Activity (MDA-MB-231 [2]): inactive
growth at 8 µM (A549): -65%
growth at 8 µM (K562 [3]): 37%
growth at 0.8 µM (SF-295 [4]): 101%
GI50 (K562 [5]): 4.79 µM
CC50 (K562 [5]): > 75.9 µM
TGI (K562 [5]): 22.9 µM
growth at 0.8 µM (UO-31 [6]): 96%
growth at 8 µM (OVCAR-3 [7]): -72%
growth at 8 µM (HL-60(TB)): -17%
growth at 80 µM (HOP-62 [8]): -55%
growth at 0.08 µM (COLO 205 [9]): 95%
growth at 0.8 µM (MDA-MB-435): 94%
growth at 0.08 µM (TK-10): 96%
growth at 8 µM (SNB-19 [10]): -70%
growth at 0.08 µM (BT-549): 95%
growth at 80 µM (SF-295 [11]): -33%
growth at 0.8 µM (HCT-116): 104%
growth at 0.08 µM (SK-MEL-2 [12]): 101%
growth at 0.08 µM (OVCAR-8): 98%
IC50 [13]: > 20 µM
MBC [13]: > 20 µM
MIC [13]: > 20 µM
GI50 (SF-295 [14]): 1.74 µM
LC50 (SF-295 [14]): > 75.9 µM
TGI (SF-295 [14]): 3.89 µM
LC50 (HCC 2998): 3.31 µM
GI50 (HCC 2998; read-out: GI50): 0.25 µM
TGI (HCC 2998; read-out: TGI): 0.877 µM
GI50 (HCC 2998; read-out: pGI50 (converted)): 0.251 µM
TGI (HCC 2998; read-out: pTGI (converted)): 0.871 µM
growth at 0.08 µM (SN12C): 91%
GI50 (SNB-19 [15]): 1.35 µM
TGI (SNB-19 [15]): 2.75 µM
growth at 0.008 µM (OVCAR-4): 103%
growth at 0.008 µM (UO-31 [16]): 101%
growth at 0.8 µM (HCT-15): 3%
growth at 80 µM (K562 [17]): -39%
growth at 0.08 µM (OVCAR-3 [18]): 87%
growth at 80 µM (T47D): -7%
growth at 8 µM (HOP-62 [19]): -70%
growth at 80 µM (SK-MEL-2 [20]): -32%
growth at 0.8 µM (MDA-MB-231 [21]): 86%

C/C=C1\NC(=O)[C@H](Cc2ccccc2)NC(=O)[C@@H](C(C)C)NC(=O)[C@@H]([C@@H](C)CC)NC(=O)[C@H](NC(=O)[C@H](NC(=O)[C@H](CCCNCc2ccc(F)c(C)c2)NC(=O)[C@H]2CCCN2C(=O)[C@H](NC(=O)[C@@H](NC(=O)[C@@H](NC(=O)[C@H](NC(=O)CCCC(C)C)C(C)C)[C@@H](C)O)C(C)C)C(C)C)[C@@H](C)CC)[C@@H](C)OC(=O)[C@H](C(C)C)NC1=O
growth at 0.008 µM (U-251): 96%
growth at 0.008 µM (HT-29): 100%
growth at 80 µM (COLO 205 [1]): 33%
Activity (MDA-MB-231 [2]): inactive
growth at 8 µM (A549): -64%
growth at 8 µM (K562 [3]): -43%
growth at 0.8 µM (SF-295 [4]): 89%
GI50 (K562 [5]): 1.82 µM
CC50 (K562 [5]): > 75.9 µM
TGI (K562 [5]): 3.89 µM
growth at 0.8 µM (UO-31 [6]): 92%
growth at 8 µM (OVCAR-3 [7]): -94%
growth at 8 µM (HL-60(TB)): -65%
growth at 80 µM (HOP-62 [8]): -85%
growth at 0.08 µM (COLO 205 [9]): 90%
growth at 0.8 µM (MDA-MB-435): 83%
growth at 0.08 µM (TK-10): 105%
growth at 8 µM (SNB-19 [10]): -84%
growth at 0.08 µM (BT-549): 76%
growth at 80 µM (SF-295 [11]): -35%
growth at 0.8 µM (HCT-116): 104%
growth at 0.08 µM (SK-MEL-2 [12]): 101%
growth at 0.08 µM (OVCAR-8): 103%
IC50 [13]: > 20 µM
MBC [13]: > 20 µM
MIC [13]: > 20 µM
GI50 (SF-295 [14]): 1.26 µM
TGI (SF-295 [14]): 2.4 µM
LC50 (HCC 2998): 0.891 µM
GI50 (HCC 2998; read-out: GI50): 0.172 µM
TGI (HCC 2998; read-out: TGI): 0.367 µM
GI50 (HCC 2998; read-out: pGI50 (converted)): 0.174 µM
TGI (HCC 2998; read-out: pTGI (converted)): 0.363 µM
growth at 0.08 µM (SN12C): 94%
GI50 (SNB-19 [15]): 1.29 µM
LC50 (concentration killing 50% of cells) (SNB-19 [15]): 4.79 µM
TGI (SNB-19 [15]): 2.45 µM
growth at 0.008 µM (OVCAR-4): 100%
growth at 0.008 µM (UO-31 [16]): 100%
growth at 0.8 µM (HCT-15): -35%
growth at 80 µM (K562 [17]): -14%
growth at 0.08 µM (OVCAR-3 [18]): 88%
growth at 80 µM (T47D): -13%
growth at 8 µM (HOP-62 [19]): -93%
growth at 80 µM (SK-MEL-2 [20]): -21%
growth at 0.8 µM (MDA-MB-231 [21]): 91%
